≈ marks a conversion by molar mass, not a printed value.
What was measured:
[1] = AUC (0-4 hr) ug/ml/h; type: ADME, cell-free; design: time < 4 hr; concentration or dose not given beside the values; conditions: plasma
Method in brief: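 Mice dosed once orally at 50 mg/kg; blood taken from groups of six mice at 0.5, 1, 2 and 4 h. Serum drug assayed by disk agar diffusion bioassay (Bacillus subtilis ATCC 6633 on Seed Agar, 37 °C, 18 h), giving total activity.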

[2] = HPLC capacity factor (k'); type: ADME
Method in brief: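 Ion-pair reversed-phase HPLC on ODS-2 (10 μm) at 45 °C. Mobile phase: 10 mM sodium heptanesulfonate plus 50 mM KH2PO4 (pH 3.5)–methanol 45:55, 1 mL/min. Samples at 100 μg/mL in DMF, injected in duplicate, UV 280 nm. k' = (tR − t0)/t0.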

Klebsiella pneumoniae = assay: In vitro minimum inhibitory concentration to inhibit Klebsiella pneumoniae ATCC 10031; type: functional
Method in brief: (§1)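 Serial 2-fold agar dilution in Mueller Hinton medium, run alongside a reference quinolone. Inoculum adjusted to 10⁸ cfu/mL; compound range 0.007–16 μg/mL.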

Enterobacter cloacae = assay: In vitro minimum inhibitory concentration for Enterobacter cloacae ATCC 23355; type: functional
[3] = Solubility (buffer pH 7.4); type: physicochemical; conditions: read-out: S
Method in brief: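 Excess solid shaken in 0.05 M phosphate buffer pH 7.4 for 24 h at 25 °C. Suspension filtered through 0.22 μm, discarding the first portion. Filtrate diluted in 0.1 N HCl or 0.1 N NaOH and read by UV at the compound's absorbance maximum.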

[4] = tested on: Staphylococcus epidermidis; assay: In vitro minimum inhibitory concentration for Staphylococcus epidermidis ATCC 155-1; type: functional; method in brief: as §1
Morganella morganii = assay: In vitro minimum inhibitory concentration for Morganella morganii ATCC 8019; type: functional; method in brief: as §1
Enterococcus faecalis [5] = assay: In vitro minimum inhibitory concentration for Streptococcus faecalis ATCC 10541; type: functional; method in brief: as §1
Proteus vulgaris = assay: In vitro minimum inhibitory concentration for Proteus vulgaris ATCC 8427; type: functional; method in brief: as §1
[6] = Measured ionization constant (pKa); type: physicochemical; conditions: read-out: pKa1
Method in brief: (§2)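 Spectrophotometric titration at 20 ± 1 °C, 0.1 M ionic strength, pH varied with H2SO4 or NaOH made up in the compound stock. Absorbance followed at compound-specific wavelengths chosen from 200–400 nm scans. pKa1 and pKa2 taken as the inflection points of the two-step absorbance vs pH curve.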

Bacillus subtilis = assay: In vitro minimum inhibitory concentration for Bacillus subtilis ATCC 6633; type: functional; method in brief: as §1
Escherichia coli [7] = assay: In vitro minimum inhibitory concentration for Escherichia coli ATCC 10799; type: functional; method in brief: as §1
Mus musculus [8] = assay: Evaluation of efficacy on systemic infections Pseudomonas aeruginosa HS-116, after oral administration in mice; type: functional
Method in brief: (§3)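 Single oral dose given immediately after infection, one of four doses per group, chosen from in vitro activity. Survival scored after one week. ED50 (total mg/kg protecting 50%) interpolated from survival rates.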

Pseudomonas aeruginosa = assay: In vitro minimum inhibitory concentration for Pseudomonas aeruginosa ATCC 10145; type: functional; method in brief: as §1
Bacillus cereus = assay: In vitro minimum inhibitory concentration for Bacillus cereus ATCC 11778; type: functional; method in brief: as §1
[9] = Dissociation constant (pKa); type: physicochemical; conditions: read-out: pKa2; method in brief: as §2
Mus musculus [10] = assay: Evaluation of efficacy on systemic infections Staphylococcus aureus HS-93, after oral administration in mice; type: functional; method in brief: as §3
Staphylococcus aureus = assay: In vitro minimum inhibitory concentration for Staphylococcus aureus ATCC 25178; type: functional; method in brief: as §1
Mus musculus [11] = assay: Evaluation of efficacy on systemic infections Escherichia coli HM-42, after oral administration in mice; type: functional; method in brief: as §3
[12] = Measured inonisation constant (pKa); type: physicochemical; conditions: read-out: pKa2; method in brief: as §2
Enterococcus faecalis [13] = assay: microbe, parasite or virus in culture; conditions: ATCC 10541
Escherichia coli [14] = assay: In vitro minimum inhibitory concentration to inhibit Escherichia coli ATCC 10799; type: functional
Method in brief: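 Serial 2-fold agar dilution on Mueller Hinton medium, run alongside 1b as comparator. Inoculum adjusted to 10⁸ cfu/mL; compound range 0.007 to 16 μg/mL. Incubated 37 °C for 18 h. MIC taken as the lowest concentration preventing visible growth.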

AUC [1]	Log k' [2]	MIC (Klebsiella pneumoniae)	MIC (Enterobacter cloacae)	solubility [3]	MIC [4]	MIC (Morganella morganii)	MIC (Enterococcus faecalis [5])	MIC (Proteus vulgaris)	pKa [6]	MIC (Bacillus subtilis)	MIC (Escherichia coli [7])	MIC (Pseudomonas aeruginosa)	MIC (Bacillus cereus)	pKa [9]	MIC (Staphylococcus aureus)	Compound	ED50 (Mus musculus [8])	ED50 (Mus musculus [10])	ED50 (Mus musculus [11])	further results
20800 ng·h/mL	0.292	0.03 µg/mL (≈ 0.0826 µM)	0.03 µg/mL (≈ 0.0826 µM)	13.1 µg/mL (≈ 36.1 µM)	0.06 µg/mL (≈ 0.165 µM)	0.06 µg/mL (≈ 0.165 µM)	0.5 µg/mL (≈ 1.38 µM)	0.12 µg/mL (≈ 0.33 µM)	6.13	0.03 µg/mL (≈ 0.0826 µM)	0.06 µg/mL (≈ 0.165 µM)	0.5 µg/mL (≈ 1.38 µM)	0.06 µg/mL (≈ 0.165 µM)	8.5	0.06 µg/mL (≈ 0.165 µM)	CN[C@H]1CN(c2c(F)cc3c(=O)c(C(=O)O)cn(C4CC4)c3c2F)[C@@H]1C	70.5 mg/kg	11.2 mg/kg	2.3 mg/kg	–
5200 ng·h/mL	0.1361	0.007 µg/mL (≈ 0.0191 µM)	0.03 µg/mL (≈ 0.082 µM)	12 µg/mL (≈ 32.8 µM)	0.03 µg/mL (≈ 0.082 µM)	0.03 µg/mL (≈ 0.082 µM)	0.06 µg/mL (≈ 0.164 µM)	0.03 µg/mL (≈ 0.082 µM)	6.04	0.03 µg/mL (≈ 0.082 µM)	0.007 µg/mL (≈ 0.0191 µM)	0.12 µg/mL (≈ 0.328 µM)	0.03 µg/mL (≈ 0.082 µM)	8.47	0.03 µg/mL (≈ 0.082 µM)	C[C@H]1[C@H](N)CN1c1c(F)cc2c(=O)c(C(=O)O)cn(C3CC3)c2c1Cl	38 mg/kg	9.6 mg/kg	2.8 mg/kg	–
23200 ng·h/mL	0.769	0.06 µg/mL (≈ 0.159 µM)	0.12 µg/mL (≈ 0.318 µM)	97.1 µg/mL (≈ 257 µM)	0.06 µg/mL (≈ 0.159 µM)	0.25 µg/mL (≈ 0.662 µM)	1 µg/mL (≈ 2.65 µM)	0.25 µg/mL (≈ 0.662 µM)	6.08	0.015 µg/mL (≈ 0.0397 µM)	0.25 µg/mL (≈ 0.662 µM)	2 µg/mL (≈ 5.3 µM)	1 µg/mL (≈ 2.65 µM)	8.2	0.12 µg/mL (≈ 0.318 µM)	C[C@@H]1[C@@H](N(C)C)CN1c1c(F)cc2c(=O)c(C(=O)O)cn(C3CC3)c2c1F	164 mg/kg	17.9 mg/kg	3.1 mg/kg	–
10300 ng·h/mL	0.179	0.03 µg/mL (≈ 0.0869 µM)	0.03 µg/mL (≈ 0.0869 µM)	9.2 µg/mL (≈ 26.6 µM)	0.06 µg/mL (≈ 0.174 µM)	0.06 µg/mL (≈ 0.174 µM)	0.25 µg/mL (≈ 0.724 µM)	0.12 µg/mL (≈ 0.347 µM)	6.5	0.03 µg/mL (≈ 0.0869 µM)	0.06 µg/mL (≈ 0.174 µM)	0.5 µg/mL (≈ 1.45 µM)	0.12 µg/mL (≈ 0.347 µM)	8.6	0.12 µg/mL (≈ 0.347 µM)	CN[C@H]1CN(c2cc3c(cc2F)c(=O)c(C(=O)O)cn3C2CC2)[C@@H]1C	80.4 mg/kg	23.3 mg/kg	2 mg/kg	–
24500 ng·h/mL	0.0755	0.03 µg/mL (≈ 0.0859 µM)	0.03 µg/mL (≈ 0.0859 µM)	23.2 µg/mL (≈ 66.4 µM)	0.06 µg/mL (≈ 0.172 µM)	0.03 µg/mL (≈ 0.0859 µM)	0.25 µg/mL (≈ 0.716 µM)	0.06 µg/mL (≈ 0.172 µM)	6.13	0.03 µg/mL (≈ 0.0859 µM)	0.015 µg/mL (≈ 0.0429 µM)	0.25 µg/mL (≈ 0.716 µM)	0.06 µg/mL (≈ 0.172 µM)	8.35	0.06 µg/mL (≈ 0.172 µM)	C[C@H]1[C@H](N)CN1c1c(F)cc2c(=O)c(C(=O)O)cn(C3CC3)c2c1F	22.1 mg/kg	9 mg/kg	2 mg/kg	–
–	–	–	–	–	–	–	–	–	6.48	–	–	–	–	–	–	CCNC1CN(c2cc3c(cc2F)c(=O)c(C(=O)O)cn3C2CC2)C1	–	–	–	pKa [12]: 8.62
–	0.1055	–	–	0.5 µg/mL (≈ 1.38 µM)	–	–	–	–	6.26	–	–	–	–	8.58	–	CNC1(C)CN(c2c(F)cc3c(=O)c(C(=O)O)cn(C4CC4)c3c2F)C1	–	–	–	–
–	0.604	–	–	23.6 µg/mL (≈ 62.5 µM)	–	–	–	–	6.05	–	–	–	–	8.12	–	CN(C)C1(C)CN(c2c(F)cc3c(=O)c(C(=O)O)cn(C4CC4)c3c2F)C1	–	–	–	–
–	0.1061	–	–	1.7 µg/mL (≈ 4.65 µM)	–	–	–	–	6.08	–	–	–	–	8.45	–	CC1(N)CN(c2c(F)cc3c(=O)c(C(=O)O)cn(C4CC4)c3c2Cl)C1	–	–	–	–
–	0.0145	0.015 µg/mL (≈ 0.0445 µM)	0.06 µg/mL (≈ 0.178 µM)	–	0.12 µg/mL (≈ 0.356 µM)	0.06 µg/mL (≈ 0.178 µM)	1 µg/mL (≈ 2.96 µM)	0.25 µg/mL (≈ 0.741 µM)	–	0.06 µg/mL (≈ 0.178 µM)	–	1 µg/mL (≈ 2.96 µM)	0.25 µg/mL (≈ 0.741 µM)	–	0.25 µg/mL (≈ 0.741 µM)	CCn1cc(C(=O)O)c(=O)c2cc(F)c(N3C[C@@H](N)[C@@H]3C)c(F)c21	56.3 mg/kg	5.1 mg/kg	4 mg/kg	MIC (Escherichia coli [14]): 0.12 µg/mL (≈ 0.356 µM)
12100 ng·h/mL	0.668	0.06 µg/mL (≈ 0.167 µM)	0.5 µg/mL (≈ 1.39 µM)	96.3 µg/mL (≈ 268 µM)	0.12 µg/mL (≈ 0.334 µM)	0.5 µg/mL (≈ 1.39 µM)	4 µg/mL (≈ 11.1 µM)	0.5 µg/mL (≈ 1.39 µM)	6.29	0.06 µg/mL (≈ 0.167 µM)	0.5 µg/mL (≈ 1.39 µM)	4 µg/mL (≈ 11.1 µM)	0.5 µg/mL (≈ 1.39 µM)	7.9	0.25 µg/mL (≈ 0.696 µM)	C[C@@H]1[C@@H](N(C)C)CN1c1cc2c(cc1F)c(=O)c(C(=O)O)cn2C1CC1	135 mg/kg	62.1 mg/kg	4.5 mg/kg	–
27200 ng·h/mL	-0.0304	0.03 µg/mL (≈ 0.0903 µM)	0.03 µg/mL (≈ 0.0903 µM)	20.3 µg/mL (≈ 61.1 µM)	0.12 µg/mL (≈ 0.361 µM)	0.03 µg/mL (≈ 0.0903 µM)	0.25 µg/mL (≈ 0.752 µM)	0.06 µg/mL (≈ 0.181 µM)	6.26	0.03 µg/mL (≈ 0.0903 µM)	0.03 µg/mL (≈ 0.0903 µM)	0.5 µg/mL (≈ 1.5 µM)	0.06 µg/mL (≈ 0.181 µM)	8.31	0.12 µg/mL (≈ 0.361 µM)	C[C@H]1[C@H](N)CN1c1nc2c(cc1F)c(=O)c(C(=O)O)cn2C1CC1	95.4 mg/kg	13.8 mg/kg	3.5 mg/kg	–

Compound	AUC [1]	Log k' [2]	MIC (Klebsiella pneumoniae)	MIC (Enterobacter cloacae)	solubility [3]	MIC [4]	MIC (Morganella morganii)	MIC (Enterococcus faecalis [5])	MIC (Proteus vulgaris)	pKa [6]	MIC (Bacillus subtilis)	MIC (Escherichia coli [7])	MIC (Pseudomonas aeruginosa)	MIC (Bacillus cereus)	pKa [9]	MIC (Staphylococcus aureus)	ED50 (Mus musculus [8])	ED50 (Mus musculus [10])	ED50 (Mus musculus [11])	further results
O=C(O)c1cn(C2CC2)c2cc(N3CCNCC3)c(F)cc2c1=O [CIPROFLOXACIN]	2300 ng·h/mL	–	–	–	–	0.5 µg/mL (≈ 1.51 µM)	0.06 µg/mL (≈ 0.181 µM)	–	0.06 µg/mL (≈ 0.181 µM)	–	0.06 µg/mL (≈ 0.181 µM)	–	0.12 µg/mL (≈ 0.362 µM)	0.25 µg/mL (≈ 0.754 µM)	–	0.25 µg/mL (≈ 0.754 µM)	70.3 mg/kg	45.1 mg/kg	3 mg/kg	MIC (Enterococcus faecalis [13]): 0.5 µg/mL (≈ 1.51 µM)

Source: ChEMBL document CHEMBL1127424, “7-azetidinylquinolones as antibacterial agents. 2. Synthesis and biological activity of 7-(2,3-disubstituted-1-azetidinyl)-4-oxoquinoline- and -1,8-naphthyridine-3-carboxylic acids. Properties and structure-activity relationships of quinolones with an azetidine moiety” (J Med Chem, 1994)
